The test system of one assay is Helicobacter pylori. The assay is described as follows: Antimicrobial activity against Helicobacter pylori ATCC 700392. The format is functional.
Assay [1] in a line: Cytotoxicity against human HepG2(2.2.15) cells after 3 days by MTS assay. The format is functional, cell-based. Particulars: HepG2 2.2.15, 72 h. Put shortly: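 HepG2 2.2.15 cells exposed for 3 days to 2-fold serial dilutions, 1.25–40 μg/mL. Viability read by MTS assay, in triplicate. Expressed as percentage of untreated control. Fluorouracil as positive control.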
For the next assay, the system named is AGS. The experiment in a line: Cytotoxicity against human AGS cells. The format is functional, cell-based.
The test system of the next assay is Escherichia coli. The experiment in a line: Antimicrobial activity against Escherichia coli ATCC 35150 after 24 hrs by broth microdilution method. For orientation: In broth dilution the organism is exposed to a series of concentrations in liquid medium.
The test system of a further assay is Enterococcus faecalis. The experiment in a line: Antimicrobial activity against Enterococcus faecalis ATCC 29212 after 24 hrs by broth microdilution method. The format is functional, organism-based. Put shortly:
(§1)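 MIC by broth microdilution per CLSI guidelines. Strains grown on nutrient agar at 37 °C for 24 h. Inoculum prepared in normal saline against a 0.5 McFarland standard, final density 5 × 10^5 cfu/mL. Compounds dissolved in DMSO, then nutrient broth. 2-fold serial dilutions from 128 down to 0.25 μg/mL. Ampicillin column as positive control.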

The subject of another assay is Listeria monocytogenes. The assay is described as follows: Antimicrobial activity against Listeria monocytogenes ATCC 7644 after 24 hrs by broth microdilution method. In kind it is functional, organism-based. Put shortly:
as §1

The test system of assay [2] is Salmonella enterica subsp. enterica. The experiment in a line: Antimicrobial activity against Salmonella enterica ATCC 13311 after 24 hrs by broth microdilution method. The format is functional, organism-based. In a few lines: as §1
Assay [3] concerns Hepatitis B virus. The experiment in a line: Antiviral activity against Hepatitis B virus infected in human HepG2(2.2.15) cells assessed as reduction of HBsAg secretion by enzyme immunoassay. The format is functional, organism-based. In a few lines: (§2)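 HepG2 2.2.15 cells grown in modified Eagle's medium with 10% FBS, no antibiotics, 37 °C, 5% CO2. Confluent cultures treated at nontoxic concentrations in medium with 2% FBS, renewed every 3 days. Medium collected at day 6; HBsAg and HBeAg measured by enzyme immunoassay. Values relative to 0.1% DMSO control. IFN-alpha as positive control.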

Assay [4] deals with Hepatitis B virus. The experiment in a line: Antiviral activity against Hepatitis B virus infected in human HepG2(2.2.15) cells assessed as reduction of HBeAg secretion by enzyme immunoassay. The format is functional, organism-based. Put shortly:
as §2

The test system of another assay is Pseudomonas aeruginosa. The assay is described as follows: Antimicrobial activity against Pseudomonas aeruginosa ATCC 27853 after 24 hrs by broth microdilution method. In kind it is functional, organism-based. Put shortly:
as §1

The test system of the next assay is Bacillus cereus. The assay is described as follows: Antimicrobial activity against Bacillus cereus ATCC 9139 after 24 hrs by broth microdilution method. In kind it is functional. Particulars: ATCC 9139, 24 h. Put shortly: as §1
The next assay deals with Staphylococcus aureus. The experiment in a line: Antimicrobial activity against Staphylococcus aureus ATCC 29213 after 24 hrs by broth microdilution method. In kind it is functional. Particulars: ATCC 29213, 24 h. Put shortly: as §1

Values after ≈ are worked out from the molar mass of the structure shown. Active and inactive are the calls of the source. The rule behind the calls is not given here.

With `CC1(C)CC[C@]2(C(=O)O)CC[C@]3(C)C(=C2C1)C=C[C@@H]1[C@@]2(C)CC[C@H](OS(=O)(=O)O)C(C)(C)[C@@H]2CC[C@]13C` [FATSICARPAIN B], in the assay on Helicobacter pylori, the MBC was found to be 128 µg/mL (≈ 239 µM). Moreover, the concentration for half-maximal inhibition (IC50) (in assay [1]; in the assay with AGS) was above 50 µM in each case. The MIC entry (in the assay on Escherichia coli; in the assay on Enterococcus faecalis; with Listeria monocytogenes; in assay [2]; in the assay with Pseudomonas aeruginosa) was “inactive” throughout. In addition, the inhibition result in the assay with Hepatitis B virus [3] and in the assay on Hepatitis B virus [4] was “inactive” throughout.
Consider `CC1(C)CC[C@@]23CC[C@]4(C)[C@@](C=C[C@@H]5[C@@]6(C)CC[C@@H](O)[C@@](C)(CO)[C@@H]6CC[C@]54C)(OC2=O)[C@@H]3C1` [FATSICARPAIN G], for which the MBC against Helicobacter pylori came out at 64 µg/mL (≈ 136 µM). Moreover, the figures for the IC50 (in [1]; in the assay on AGS) were 29.2 µM and 33.2 µM, respectively. Further, the MIC entry (in the assay with Escherichia coli; with Enterococcus faecalis; with Listeria monocytogenes; in assay [2]; in the assay on Pseudomonas aeruginosa) was “inactive” in each case. For the same molecule, the inhibition result with Hepatitis B virus [3] and in the assay on Hepatitis B virus [4] was “inactive” each time.
`CC1(C)CC[C@]2(C(=O)O)CC[C@]3(C)C(=CC=C4[C@@]5(C)CC[C@@H](O)C(C)(C)[C@@H]5CC[C@]43C)[C@@H]2C1` [FATSICARPAIN D]: the MBC in the assay on Helicobacter pylori is 64 µg/mL (≈ 141 µM). The IC50 amounted to 28.8 µM in [1] and 42.8 µM in the assay on AGS. The MIC entry (with Escherichia coli; with Enterococcus faecalis; in the assay with Listeria monocytogenes; in assay [2]; in the assay with Pseudomonas aeruginosa) was “inactive” throughout. Moreover, the inhibition result in the assay on Hepatitis B virus [3] and with Hepatitis B virus [4] was “inactive” throughout. The minimal inhibitory concentration (MIC) in the assay with Bacillus cereus stood at 8 µg/mL (≈ 17.6 µM).
In the assay with Helicobacter pylori, `CO[C@@H]1C=C2[C@@H]3CC(C)(C)CC[C@]3(C(=O)O)CC[C@@]2(C)[C@]2(C)CC[C@H]3C(C)(C)[C@H](O)CC[C@]3(C)[C@@H]12` [FATSICARPAIN F] yielded a minimum bactericidal concentration (MBC) of 64 µg/mL (≈ 131 µM). The half-maximal inhibitory concentration (IC50) is 23.9 µM in [1] and above 50 µM with AGS. Besides, the MIC entry (in the assay with Escherichia coli; in the assay with Enterococcus faecalis; in the assay with Listeria monocytogenes; in [2]; in the assay on Pseudomonas aeruginosa) was “inactive” throughout. Besides, the inhibition entry with Hepatitis B virus [3] and with Hepatitis B virus [4] was “inactive” each time. Inhibition of growth against Bacillus cereus (MIC) required 2 µg/mL (≈ 4.11 µM).
Molecule `CC1(C)CC[C@@]23CC[C@]4(C)[C@@](C=C[C@@H]5[C@@]6(C)CC[C@@H](O)C(C)(C)[C@@H]6CC[C@]54C)(OC2=O)[C@@H]3C1` gave an MBC with Helicobacter pylori above 128 µg/mL. In addition, the IC50 was above 50 µM in assay [1] and 9 µM with AGS. For the same molecule, the MIC entry (in the assay on Escherichia coli; in the assay on Enterococcus faecalis; in the assay with Listeria monocytogenes; in [2]; with Pseudomonas aeruginosa) was “inactive” each time. The inhibition entry in the assay with Hepatitis B virus [3] and with Hepatitis B virus [4] was “inactive” each time.
The molecule `CC1(C)CC[C@]2(C(=O)O)CC[C@]3(C)C(=C2C1)C=C[C@@H]1[C@@]2(C)CC[C@@H](O)C(C)(C)[C@@H]2CC[C@]13C` had a minimum bactericidal concentration (MBC) against Helicobacter pylori of 128 µg/mL (≈ 282 µM). The 50% inhibitory concentration (IC50) (in assay [1]; with AGS) was above 50 µM in each case. In addition, the MIC result (in the assay with Escherichia coli; in the assay with Enterococcus faecalis; with Listeria monocytogenes; in assay [2]; in the assay with Pseudomonas aeruginosa) was “inactive” in each case. Besides, the inhibition result in the assay with Hepatitis B virus [3] and in the assay on Hepatitis B virus [4] was “inactive” in each case.
For the molecule `CC1(C)CC[C@]2(C(=O)O)CC[C@]3(C)C(=C2C1)C=C[C@@H]1[C@@]2(C)CC[C@@H](O)[C@@](C)(CO)[C@@H]2CC[C@]13C` [FATSICARPAIN A], the minimum bactericidal concentration (MBC) in the assay with Helicobacter pylori worked out at 64 µg/mL (≈ 136 µM). Also, the IC50 worked out at 18.9 µM in assay [1] and 10.1 µM with AGS. The MIC result (with Escherichia coli; in the assay on Enterococcus faecalis; with Listeria monocytogenes; in assay [2]; in the assay with Pseudomonas aeruginosa) was “inactive” throughout. The inhibition entry with Hepatitis B virus [3] and with Hepatitis B virus [4] was “inactive” each time. The MIC in the assay with Bacillus cereus is 32 µg/mL (≈ 68 µM).
Molecule `CC1(C)CC[C@]2(C(=O)O)CC[C@]3(C)C(=C2C1)C=C[C@@H]1[C@@]2(C)CC[C@@H](O)[C@@](C)(C=O)[C@@H]2CC[C@]13C` [FATSICARPAIN C] came in with an MBC in the assay with Helicobacter pylori of 64 µg/mL (≈ 137 µM). Besides, the IC50 in [1] is 16.7 µM; in the assay on AGS, above 50 µM. Besides, the MIC result (with Escherichia coli; with Enterococcus faecalis; in the assay with Listeria monocytogenes; in [2]; in the assay with Pseudomonas aeruginosa) was “inactive” throughout. Moreover, the minimum inhibitory concentration (MIC) was 64 µg/mL (≈ 137 µM) in the assay on Staphylococcus aureus and 32 µg/mL (≈ 68.3 µM) against Bacillus cereus. Further, the inhibition result in the assay with Hepatitis B virus [3] and in the assay with Hepatitis B virus [4] was “inactive” throughout.
Consider `CC1(C)C=C2[C@H]3C[C@@H](O)[C@@H]4[C@@]5(C)CC[C@@H](O)C(C)(C)[C@@H]5CC[C@@]4(C)[C@]3(C)CC[C@@]2(C(=O)O)CC1` [FATSICARPAIN E], for which, in the assay with Helicobacter pylori, the MBC is 128 µg/mL (≈ 271 µM). Also, the 50% inhibitory concentration (IC50) is above 50 µM in [1] and 47.6 µM in the assay on AGS. For the same molecule, the MIC result (in the assay with Escherichia coli; in the assay with Enterococcus faecalis; with Listeria monocytogenes; in assay [2]; with Pseudomonas aeruginosa) was “inactive” throughout. Moreover, the inhibition result in the assay on Hepatitis B virus [3] and in the assay on Hepatitis B virus [4] was “inactive” throughout. Further, in the assay with Bacillus cereus, the MIC was 64 µg/mL (≈ 135 µM).

Usually MBC stands for the lowest tested concentration that kills the bacteria rather than only halting them. A high value points to less potent killing. The term IC50 denotes the concentration that gives 50% inhibition. Low values mean greater potency in that assay, high ones weaker potency in that assay. Broadly, the MIC is the lowest concentration found to suppress growth.
